Test results taken from ChEMBL document CHEMBL1121657, “Effects of 1-arylpyrroles and naphthoflavones upon cytochrome P-450 dependent monooxygenase activities” (J Med Chem, 1981).

Columns and labels:
Rattus norvegicus [1] = species: Rattus norvegicus; assay: Compound was evaluated for alpha -rate constant, in liver microsomes from 3-methylcholanthrene-exposed rats; details: Microsome
Method in brief: (§1)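 Rats (male Sprague-Dawley, 75-125 g) dosed ip with 3MC or βNF, 50 mg/kg in corn oil, on 3 successive days; liver microsomes isolated day 4. 7-Ethoxycoumarin deethylation (2.5-300 μM substrate) measured with inhibitor present; KM and Vmax by Eisenthal–Cornish-Bowden direct linear method. Ki from x-intercept of least-squares KM/Vmax vs [I]; αKi from x-intercept of 1/Vmax vs [I].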

Rattus norvegicus [2] = species: Rattus norvegicus; assay: Compound was evaluated for alpha -rate constant, in liver microsomes from beta-naphthoflavone-exposed rats; details: Microsome; method in brief: as §1
Rattus norvegicus [3] = species: Rattus norvegicus; assay: Michaelis-Menten constant for 7-ethoxycoumarin deethylation in rat liver microsomes exposed to 3-methylcholanthrene at a concentration of 50 uM; details: Microsome
Method in brief: (§2)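 Liver microsomes from male Sprague-Dawley rats given 3MC or βNF ip (50 mg/kg/day, corn oil, 3 days), harvested day 4. NADPH-regenerating system in 0.1 M Tris-HCl pH 7.4. Substrate 2.5-300 μM final. Inhibitor added from methanol stock. Reaction started with 0.375-0.56 mg microsomal protein, run 4 min at 37 °C, stopped with TCA. 7-Hydroxycoumarin fluorescence read at pH 10.3. At least four assays per substrate concentration. KM and Vmax by direct linear method, with distribution-free 95% confidence limits.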

[4] = Compound was evaluated for inhibition constant, in liver microsomes from 3-methylcholanthrene-exposed rats; set-up: species or system Rattus norvegicus, Microsome
Rattus norvegicus [5] = species: Rattus norvegicus; assay: Michaelis-Menten constant for 7-ethoxycoumarin deethylation in rat liver microsomes exposed to beta-naphthoflavone at 5 uM; details: Microsome; method in brief: as §2
Rattus norvegicus [6] = species: Rattus norvegicus; assay: Maximum rate constant for 7-ethoxycoumarin deethylation in rat liver microsomes exposed to 3-methylcholanthrene at concentration of 25 nM; details: Microsome
Rattus norvegicus [7] = species: Rattus norvegicus; assay: Michaelis-Menten constant for 7-ethoxycoumarin deethylation in rat liver microsomes exposed to beta-naphthoflavone at 27.5 uM; details: Microsome; method in brief: as §2
Rattus norvegicus [8] = species: Rattus norvegicus; assay: Maximum rate constant for 7-ethoxycoumarin deethylation in rat liver microsomes exposed to beta-naphthoflavone at 50 uM; details: Microsome; method in brief: as §2
[9] = Compound was evaluated for inhibition constant, in liver microsomes from beta-naphthoflavone-exposed rats; set-up: species or system Rattus norvegicus, Microsome
Rattus norvegicus [10] = species: Rattus norvegicus; assay: Michaelis-Menten constant for 7-ethoxycoumarin deethylation in rat liver microsomes exposed to beta-naphthoflavone at 50 uM; details: Microsome
Method in brief: (§3)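 Liver microsomes from young male Sprague-Dawley rats (75-125 g) given the inducer ip in corn oil at 50 mg/kg on 3 successive days, microsomes isolated on day 4. 7-Ethoxycoumarin (2.5 to 300 μM final) in 0.1 M Tris-HCl pH 7.4 with NADPH-regenerating system. Reaction started with microsomal protein (0.375-0.56 mg), run 4 min at 37 °C, stopped with TCA. 7-Hydroxycoumarin read fluorometrically at pH 10.3. Inhibitor added from methanol stock, ≥4 assays per condition. KM/Vmax obtained by the Eisenthal–Cornish-Bowden direct linear method with 95% distribution-free confidence limits.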

Rattus norvegicus [11] = species: Rattus norvegicus; assay: Maximum rate constant for 7-ethoxycoumarin deethylation in rat liver microsomes exposed to 3-methylcholanthrene at concentration of 50 nM; details: Microsome
Rattus norvegicus [12] = species: Rattus norvegicus; assay: Michaelis-Menten constant for 7-ethoxycoumarin deethylation in rat liver microsomes exposed to 3-methylcholanthrene at a concentration of 25 uM; details: Microsome; method in brief: as §2
Rattus norvegicus [13] = species: Rattus norvegicus; assay: Maximum rate constant for 7-ethoxycoumarin deethylation in rat liver microsomes exposed to beta-naphthoflavone at concentration of 27.5 uM; details: Microsome; method in brief: as §2
Rattus norvegicus [14] = species: Rattus norvegicus; assay: Vmax determined by 7-ethoxycoumarin deethylation in the presence by liver microsomes from rats exposed to 3-methylcholanthrene at concentration of 10 nM; details: Microsome
Rattus norvegicus [15] = species: Rattus norvegicus; assay: Michaelis-Menten constant for 7-ethoxycoumarin deethylation in rat liver microsomes exposed to 3-methylcholanthrene at a concentration of 10 nM; details: Microsome
Rattus norvegicus [16] = species: Rattus norvegicus; assay: Maximum rate constant for 7-ethoxycoumarin deethylation in rat liver microsomes exposed to beta-naphthoflavone at 5 uM; details: Microsome; method in brief: as §2
Rattus norvegicus [17] = species: Rattus norvegicus; assay: Michaelis-Menten constant for 7-ethoxycoumarin deethylation in rat liver microsomes exposed to 3-methylcholanthrene at concentration of 25 nM; details: Microsome
Rattus norvegicus [18] = species: Rattus norvegicus; assay: Michaelis-Menten constant for 7-ethoxycoumarin deethylation in rat liver microsomes exposed to beta-naphthoflavone at 500 uM; details: Microsome; method in brief: as §3
Rattus norvegicus [19] = species: Rattus norvegicus; assay: Michaelis-Menten constant for 7-ethoxycoumarin deethylation in rat liver microsomes exposed to beta-naphthoflavone at 1000 nM; details: Microsome
Rattus norvegicus [20] = species: Rattus norvegicus; assay: Maximum rate constant for 7-ethoxycoumarin deethylation in rat liver microsomes exposed to 3-methylcholanthrene at concentration of 75 nM; details: Microsome
Rattus norvegicus [21] = species: Rattus norvegicus; assay: Maximum rate constant for 7-ethoxycoumarin deethylation in rat liver microsomes exposed to beta-naphthoflavone at 1500 uM; details: Microsome; method in brief: as §2
Rattus norvegicus [22] = species: Rattus norvegicus; assay: Michaelis-Menten constant for 7-ethoxycoumarin deethylation in rat liver microsomes exposed to 3-methylcholanthrene at concentration of 50 nM; details: Microsome
Rattus norvegicus [23] = species: Rattus norvegicus; assay: Maximum rate constant for 7-ethoxycoumarin deethylation in rat liver microsomes exposed to beta-naphthoflavone at 1000 nM; details: Microsome
Rattus norvegicus [24] = species: Rattus norvegicus; assay: Michaelis-Menten constant for 7-ethoxycoumarin deethylation in rat liver microsomes exposed to 3-methylcholanthrene at concentration of 75 nM; details: Microsome
Rattus norvegicus [25] = species: Rattus norvegicus; assay: Michaelis-Menten constant for 7-ethoxycoumarin deethylation in rat liver microsomes exposed to beta-naphthoflavone at 1500 nM; details: Microsome
Rattus norvegicus [26] = species: Rattus norvegicus; assay: Maximum rate constant for 7-ethoxycoumarin deethylation in rat liver microsomes exposed to beta-naphthoflavone at 500 uM; details: Microsome; method in brief: as §2
Rattus norvegicus [27] = species: Rattus norvegicus; assay: Michaelis-Menten constant for 7-ethoxycoumarin deethylation in rat liver microsomes exposed to 3-methylcholanthrene at concentration of 100 uM; details: Microsome; method in brief: as §2
Rattus norvegicus [28] = species: Rattus norvegicus; assay: Michaelis-Menten constant for 7-ethoxycoumarin deethylation in rat liver microsomes exposed to exposed to 3-methylcholanthrene at concentration; details: Microsome
Rattus norvegicus [29] = species: Rattus norvegicus; assay: Maximum rate constant for 7-ethoxycoumarin deethylation in rat liver microsomes exposed to 3-methylcholanthrene at concentration of 100 nM; details: Microsome
Rattus norvegicus [30] = species: Rattus norvegicus; assay: Maximum rate constant for 7-ethoxycoumarin deethylation in rat liver microsomes exposed to beta-naphthoflavone at concentration of 1000 uM; details: Microsome; method in brief: as §2
Rattus norvegicus [31] = species: Rattus norvegicus; assay: Maximum rate constant for 7-ethoxycoumarin deethylation in rat liver microsomes exposed to beta-naphthoflavone at concentration of 500 uM; details: Microsome; method in brief: as §2
Rattus norvegicus [32] = species: Rattus norvegicus; assay: Maximum rate constant for 7-ethoxycoumarin deethylation in rat liver microsomes exposed to beta-naphthoflavone at concentration of 1500 uM; details: Microsome; method in brief: as §2
Rattus norvegicus [33] = species: Rattus norvegicus; assay: Compound was evaluated for alpha -rate constant, in liver microsomes from beta-naphthoflavone-exposed rats; competitive inhibition; details: Microsome; method in brief: as §1
Rattus norvegicus [34] = species: Rattus norvegicus; assay: Maximum rate constant for 7-ethoxycoumarin deethylation in rat liver microsomes exposed to 3-methylcholanthrene at concentration of 200 uM; details: Microsome, 225 nM, in the assay text read “225 nM” for “200 uM”; method in brief: as §2

Q: With `c1ccc(-c2c[nH]cn2)cc1` as the compound, how does the Alpha Ki (Rattus norvegicus [1]) read?
A: 64 µM

Q: And the Alpha Ki (Rattus norvegicus [2])?
A: 75 µM

Q: Which Km (Rattus norvegicus [3]) does the source give for `O=c1cc(-c2ccccc2)oc2c1ccc1ccccc12` [ALPHA-NAPHTHOFLAVONE] here?
A: 23.4 µM

Q: And the Alpha Ki (Rattus norvegicus [1])?
A: 0.033 µM

Q: And the Ki [4]?
A: 0.017 µM

Q: What about the Km (Rattus norvegicus [5]) of the same compound?
A: 18.5 µM

Q: And the Vmax (pM min-1 mg-1) (Rattus norvegicus [6])?
A: 108

Q: And the Km (Rattus norvegicus [7])?
A: 17 µM

Q: What about the Alpha Ki (Rattus norvegicus [2]) of the same compound?
A: 0.048 µM

Q: And the Vmax (pM min-1 mg-1) (Rattus norvegicus [8])?
A: 665

Q: And the Ki [9]?
A: 0.024 µM

Q: And the Km (Rattus norvegicus [10])?
A: 25.7 µM

Q: And the Vmax (pM min-1 mg-1) (Rattus norvegicus [11])?
A: 69

Q: What about the Km (Rattus norvegicus [12]) of the same compound?
A: 17.3 µM

Q: And the Vmax (pM min-1 mg-1) (Rattus norvegicus [13])?
A: 904

Q: What about the Vmax (pM min-1 mg-1) (Rattus norvegicus [14]) of the same compound?
A: 137

Q: And the Km (Rattus norvegicus [15])?
A: 19.6 µM

Q: And the Vmax (pM min-1 mg-1) (Rattus norvegicus [16])?
A: 1220

Q: Which Km (Rattus norvegicus [17]) does the source give for `O=c1cc(-c2ccccc2)oc2ccc3ccccc3c12` [BETA-NAPHTHOFLAVONE] here?
A: 19.2 µM

Q: And the Km (Rattus norvegicus [18])?
A: 33.9 µM

Q: And the Km (Rattus norvegicus [19])?
A: 60 µM

Q: And the Alpha Ki (Rattus norvegicus [1])?
A: 0.28 µM

Q: What about the Vmax (pM min-1 mg-1) (Rattus norvegicus [20]) of the same compound?
A: 134

Q: What about the Vmax (pM min-1 mg-1) (Rattus norvegicus [21]) of the same compound?
A: 1000

Q: And the Ki [4]?
A: 0.026 µM

Q: And the Vmax (pM min-1 mg-1) (Rattus norvegicus [6])?
A: 159

Q: And the Alpha Ki (Rattus norvegicus [2])?
A: 4 µM

Q: What about the Km (Rattus norvegicus [22]) of the same compound?
A: 26.6 µM

Q: What about the Vmax (pM min-1 mg-1) (Rattus norvegicus [23]) of the same compound?
A: 1100

Q: And the Ki [9]?
A: 0.13 µM

Q: What about the Vmax (pM min-1 mg-1) (Rattus norvegicus [11]) of the same compound?
A: 143

Q: And the Km (Rattus norvegicus [24])?
A: 39.7 µM

Q: What about the Km (Rattus norvegicus [25]) of the same compound?
A: 93.2 µM

Q: And the Vmax (pM min-1 mg-1) (Rattus norvegicus [26])?
A: 1200

Q: Which Km (Rattus norvegicus [18]) does the source give for `O=c1cc(-c2ccccc2)oc2ccccc12` [FLAVONE] here?
A: 50.3 µM

Q: And the Km (Rattus norvegicus [19])?
A: 115 µM

Q: What about the Alpha Ki (Rattus norvegicus [1]) of the same compound?
A: 0.57 µM

Q: And the Km (Rattus norvegicus [27])?
A: 35.8 µM

Q: And the Km (Rattus norvegicus [28])?
A: 62.6 µM

Q: And the Vmax (pM min-1 mg-1) (Rattus norvegicus [29])?
A: 149

Q: What about the Ki [4] of the same compound?
A: 0.033 µM

Q: And the Vmax (pM min-1 mg-1) (Rattus norvegicus [30])?
A: 1370

Q: And the Km (Rattus norvegicus [22])?
A: 22.3 µM

Q: And the Ki [9]?
A: 0.19 µM

Q: And the Vmax (pM min-1 mg-1) (Rattus norvegicus [31])?
A: 1340

Q: What about the Vmax (pM min-1 mg-1) (Rattus norvegicus [32]) of the same compound?
A: 1330

Q: And the Vmax (pM min-1 mg-1) (Rattus norvegicus [11])?
A: 153

Q: What about the “Alpha Ki” value (Rattus norvegicus [33]) of the same compound?
A: Competitive inhibition

Q: And the Km (Rattus norvegicus [25])?
A: 136 µM

Q: And the Vmax (pM min-1 mg-1) (Rattus norvegicus [34])?
A: 120
